Screening data deposited in PubChem BioAssay by NMMLSC.
ABCB1 block – blocks JC-1 efflux by human ABCB1 transporter. AID 1326. CCRF-Adr cells, flow cytometry. 190,000 tested, 0.067% active. P08183. inhibition, % at 6.6 µM; in the data active = inhibition above about 40%;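 also: higher value means more JC-1 retained so stronger ABCB1 efflux block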
MEKK2 mut-MEK5 – signal of MEK5 binding to mutant human MEKK2 PB1 domain; 290,000 tested, 0.35% active; percent response, % at 10 µM; bead flow cytometry, Alexa488-MEK5 binding to MEKK2 mutant; in the data active = percent response above about 24%, passing the limit was not always enough
MEKK2 WT-MEK5 – raises or lowers MEK5 binding to wildtype human MEKK2 PB1 domain; Q9Y2U5; 290,000 tested, 1.1% active; bead flow cytometry, Alexa488-MEK5 binding to MEKK2 WT; actives lie on both sides; binding response (% of control), % at 10 µM; in the data active = binding response below about 67% or above about 130%
MEKK3 PB1 HTS – raises or lowers MEK5 binding to the human MEKK3 PB1 domain; Q99759; bead-based flow cytometry, Alexa488-MEK5 binding to MEKK3; actives lie on both sides; 0 = blocked by unlabeled MEK5, 100 = vehicle; binding response (% of control), % at 10 µM; 290,000 tested, 1.4% active;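 active = binding response more than 3 SD above or below the average of its plate-row segment, actives on both sides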;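 also: Alexa488 bead fluorescence after subtracting the streptavidin-only scavenger bead signal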
ABCG2 block – inhibitors of human ABCG2 transporter, ABCB1 counter-screen; Q9UNQ0; IgMXP3 cells, JC-1 efflux, flow cytometry; inhibition, % at 6.6 µM; 190,000 tested, 0.1% active; AID 1325;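 active = inhibition above 80%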
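test system = two drug-resistant human cell lines, ABCG2 and ABCB1 | amount = 3 million cells/mL final, two lines in 1:1 ratio | reagent = JC-1 transporter substrate | doses = one concentration, 6.6 µM final | incubation = 10 min at 25 °C | signal = flow cytometric JC-1 green MFI at 530 nm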
MEKK2wt confirm – raises or lowers MEK5 binding to wildtype human MEKK2, retest | shares compounds with MEKK3 PB1 HTS | bead flow cytometry, Alexa488-MEK5 binding to MEKK2 WT; actives lie on both sides | binding response (% of control), % at 10 µM | 5,900 tested, 2.4% active | AID 1892; in the data active = binding response below about 16% or above about 210%; inactive = in between
MEKK2mut confirm – signal of MEK5 binding to mutant human MEKK2, retest; shares compounds with MEKK3 PB1 HTS; bead flow cytometry, Alexa488-MEK5 binding to MEKK2 mutant; percent response, % at 10 µM; 5,900 tested, 2% active; in the data active = percent response mostly above about 71%, no sharp cut-off; inactive = mostly below about 38%;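 also: higher means compound restores mutant binding toward wildtype level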
MEKK3-MEK5 inh – confirmation of inhibitors of MEK5 binding to human MEKK3; shares compounds with MEKK3 PB1 HTS; bead flow cytometry, Alexa488-MEK5 binding to MEKK3; hits give low values; binding response (% of control), % at 10 µM; 5,900 tested, 1.8% active;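 active = binding response below 72% of control, or above a set upper limit, though filed actives all read lower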;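 also: lower values mean stronger disruption of MEK5 binding to MEKK3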
Numbers stand for hits; [ ] = another dose, or the depositor's remark. Shown are actives, neighbours in structure and some others; about 2.3% of the full set was active somewhere.

`CC(C)(C)Cc1nnc(NC(=O)CCC2CCCCC2)s1` gave MEKK2 mut-MEK5 inactive, MEKK2 WT-MEK5 inactive and MEKK3 PB1 HTS inactive.
For CC(=O)Nc1sc(/C(C#N)=C\c2cccc(Cl)c2)nc1-c1ccc(C)cc1 the results were ABCB1 block inactive, MEKK2 mut-MEK5 inactive, MEKK2 WT-MEK5 13[inhibitor], MEKK3 PB1 HTS inactive, ABCG2 block inactive, MEKK2wt confirm inactive, MEKK2mut confirm inactive and MEKK3-MEK5 inh inactive.
For CC(NC(=O)C12CC3CC(CC(C3)C1)C2)C(=O)N/N=C/C1=C(N2CCOCC2)C(=C\c2cccc([N+](=O)[O-])c2)/CC1 (configuration not stated) the results were ABCB1 block inactive, MEKK2 mut-MEK5 inactive, MEKK2 WT-MEK5 inactive, MEKK3 PB1 HTS inactive and ABCG2 block inactive.
CCOC(=O)c1c(C)n(-c2ccc(C)cc2)c2ccc(O)c(CN(C)C)c12 was read as ABCB1 block inactive, MEKK2 mut-MEK5 inactive, MEKK2 WT-MEK5 138, MEKK3 PB1 HTS inactive, ABCG2 block inactive, MEKK2wt confirm inactive, MEKK2mut confirm inactive and MEKK3-MEK5 inh inactive.
Screening Nc1cc(=O)[nH]c(SCC(=O)Nc2cc([N+](=O)[O-])ccc2Cl)n1 returned ABCB1 block inactive, MEKK2 mut-MEK5 inactive, MEKK2 WT-MEK5 inactive, MEKK3 PB1 HTS 138, ABCG2 block inactive, MEKK2wt confirm inactive, MEKK2mut confirm inactive and MEKK3-MEK5 inh inactive.
For O=C(/C=C/c1ccccc1Cl)N(Cc1ccccc1)C1CCS(=O)(=O)C1 (configuration not stated) the results were ABCB1 block inactive, MEKK2 mut-MEK5 inactive, MEKK2 WT-MEK5 inactive, MEKK3 PB1 HTS 138, ABCG2 block inactive, MEKK2wt confirm inactive, MEKK2mut confirm inactive and MEKK3-MEK5 inh inactive.
Screening O=C(CSc1nc2c(sc3ccccc32)c(=O)n1Cc1ccco1)NCC1CCCO1 (configuration not stated) returned ABCB1 block inactive, MEKK2 mut-MEK5 inactive, MEKK2 WT-MEK5 3.0[inhibitor], MEKK3 PB1 HTS 2.0[inhibitor], ABCG2 block inactive, MEKK2wt confirm inactive, MEKK2mut confirm inactive and MEKK3-MEK5 inh inactive.
`c1ccc(CNc2nc(N3CCN(Cc4ccccc4)CC3)nc3ccccc23)cc1` gave MEKK2 mut-MEK5 inactive, MEKK2 WT-MEK5 161.0, MEKK3 PB1 HTS inactive, MEKK2wt confirm inactive, MEKK2mut confirm inactive and MEKK3-MEK5 inh inactive.
`COc1ccc(CCNC(=O)c2cccc(NS(=O)(=O)c3ccccc3F)c2)cc1OC` gave MEKK2 mut-MEK5 inactive, MEKK2 WT-MEK5 inactive and MEKK3 PB1 HTS inactive.
`COC(=O)c1cc(-c2ccc(S(=O)(=O)N3CCCC3)cc2)c(C(F)(F)F)s1` gave MEKK2 mut-MEK5 inactive, MEKK2 WT-MEK5 inactive and MEKK3 PB1 HTS inactive.
`NS(=O)(=O)c1cccc(NS(=O)(=O)c2ccc3ccccc3c2)c1` gave MEKK2 mut-MEK5 inactive, MEKK2 WT-MEK5 inactive and MEKK3 PB1 HTS inactive.
Screening CCC1CCc2c([nH]c3ccccc3c2=O)O1 (configuration not stated) returned ABCB1 block inactive, MEKK2 mut-MEK5 inactive, MEKK2 WT-MEK5 inactive, MEKK3 PB1 HTS 147.0, ABCG2 block inactive, MEKK2wt confirm inactive, MEKK2mut confirm inactive and MEKK3-MEK5 inh inactive.
Screening COc1ccc(S(=O)(=O)N2N=C(c3ccc(NS(C)(=O)=O)cc3)CC2c2ccco2)cc1 (configuration not stated) returned ABCB1 block inactive, MEKK2 mut-MEK5 inactive, MEKK2 WT-MEK5 inactive, MEKK3 PB1 HTS inactive and ABCG2 block inactive.
CN(C)CCCN(C(=O)c1ccc(S(=O)(=O)N(C)Cc2ccccc2)cc1)c1nc2cc3c(cc2s1)OCO3 was read as MEKK2 mut-MEK5 41, MEKK2 WT-MEK5 192, MEKK3 PB1 HTS inactive, MEKK2wt confirm inactive, MEKK2mut confirm inactive and MEKK3-MEK5 inh inactive.
Screening NC(=O)COc1ccc(-c2noc(COc3ccccc3[N+](=O)[O-])n2)cc1 returned ABCB1 block inactive, MEKK2 mut-MEK5 inactive, MEKK2 WT-MEK5 inactive, MEKK3 PB1 HTS 132, ABCG2 block inactive, MEKK2wt confirm inactive, MEKK2mut confirm inactive and MEKK3-MEK5 inh inactive.
`COc1ccc(OCC(=O)N/N=C/c2ccsc2)cc1` gave ABCB1 block inactive, MEKK2 mut-MEK5 inactive, MEKK2 WT-MEK5 inactive, MEKK3 PB1 HTS 140, ABCG2 block inactive, MEKK2wt confirm inactive, MEKK2mut confirm inactive and MEKK3-MEK5 inh inactive.
For N#CC1=C(N)C(C#N)(C#N)C2(CCC3(CC2)OCCO3)C2CC3(CC=C12)OCCO3 (configuration not stated) the results were ABCB1 block inactive, MEKK2 mut-MEK5 inactive, MEKK2 WT-MEK5 19.0[inhibitor], MEKK3 PB1 HTS 13.0[inhibitor], ABCG2 block inactive, MEKK2wt confirm inactive, MEKK2mut confirm inactive and MEKK3-MEK5 inh inactive.
For CCCCCCCCCCCCCCCC[n+]1ccc(/C=N/O)cc1 the results were ABCB1 block inactive, MEKK2 mut-MEK5 inactive, MEKK2 WT-MEK5 150, MEKK3 PB1 HTS inactive, ABCG2 block inactive, MEKK2wt confirm 257, MEKK2mut confirm 181 and MEKK3-MEK5 inh inactive.
CC(C)COC(=O)c1nnsc1NC(=O)Nc1ccccc1 was read as ABCB1 block inactive, MEKK2 mut-MEK5 inactive, MEKK2 WT-MEK5 inactive, MEKK3 PB1 HTS 76[inhibitor], ABCG2 block inactive, MEKK2wt confirm inactive, MEKK2mut confirm inactive and MEKK3-MEK5 inh inactive.
`COc1ccc(NC(=O)CCC(=O)c2cccs2)cc1S(=O)(=O)Nc1ccc(Cl)cc1` gave ABCB1 block inactive, MEKK2 mut-MEK5 inactive, MEKK2 WT-MEK5 inactive, MEKK3 PB1 HTS inactive and ABCG2 block inactive.
`COc1cccc(CN(C)C(=O)[C@@H](NC(=O)c2ccc(C)cc2)C(C)C)c1` gave MEKK2 mut-MEK5 inactive, MEKK2 WT-MEK5 inactive and MEKK3 PB1 HTS inactive.
For N#Cc1c(N)sc(=S)c2c1CCCC2 the results were ABCB1 block inactive, MEKK2 mut-MEK5 inactive, MEKK2 WT-MEK5 66.0[inhibitor], MEKK3 PB1 HTS inactive, ABCG2 block inactive, MEKK2wt confirm inactive, MEKK2mut confirm inactive and MEKK3-MEK5 inh inactive.
Cc1ccc(Nc2cc(C)c(O)c(C)c2)cc1 was read as MEKK2 mut-MEK5 inactive, MEKK2 WT-MEK5 inactive and MEKK3 PB1 HTS inactive.
For Cc1cc(C)nc(N/N=C/c2ccccc2Cl)n1 the results were MEKK2 mut-MEK5 inactive, MEKK2 WT-MEK5 inactive and MEKK3 PB1 HTS inactive.
CCN(CC)c1ccc(C=Nc2ccc(C#N)cc2)c(O)c1 was read as ABCB1 block inactive, MEKK2 mut-MEK5 inactive, MEKK2 WT-MEK5 67[inhibitor], MEKK3 PB1 HTS inactive, ABCG2 block inactive, MEKK2wt confirm inactive, MEKK2mut confirm inactive and MEKK3-MEK5 inh inactive.
O=C(NCc1ccccn1)c1ccc(Cn2c(=S)[nH]c3ccc(Br)cc3c2=O)cc1 was read as ABCB1 block inactive, MEKK2 mut-MEK5 inactive, MEKK2 WT-MEK5 inactive, MEKK3 PB1 HTS inactive and ABCG2 block inactive.
